Calls of active or inactive are those of the source. The calls are words filed in the database; no cut-off is given here.
Experiments:
[1] = system: P-gp; assay: Efflux ratio of permeability in MDCK cells harboring P-gp; type: ADME, cell-based, Canis lupus familiaris; conditions: dog, MDCK-MDR1
[2] = Fraction unbound in human plasma after 4 hrs by equilibrium dialysis method; type: ADME, cell-free
[3] = target: Cytochrome P450 2C9 (Homo sapiens, UniProt P11712); assay: Inhibition of CYP2C9 in human liver microsomes using diclofenac as substrate preincubated for 15 mins followed by substrate addition and measured after 8 mins by LC-MS/MS analysis; type: ADME
[4] = target: Metabotropic glutamate receptor 5 (Rattus norvegicus) (UniProt P31424); assay: Allosteric modulation of rat mGlu5 receptor assessed as change in glutamate-induced calcium mobilization at 10 uM preincubated for 2.5 mins followed by glutamate addition by Fluo-4-AM dye based fluorescence assay; type: functional
Summary of the method: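 Human mGlu1 and rat mGlu5 tested by calcium mobilization with a double addition. 10 μM compound was added, then 2.5 min later a full glutamate concentration range. A left shift of more than 2-fold was scored as potentiation. A right shift of more than 2-fold, or a depression of the maximum response by at least 75%, was scored as antagonism.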

[5] = target: T1, Cytochrome P450 1A2 (Homo sapiens, UniProt P05177); assay: Inhibition of CYP1A2 in human liver microsomes using phenacetin as substrate preincubated for 15 mins followed by substrate addition and measured after 8 mins by LC-MS/MS analysis; type: ADME
T1 sequence (P05177 whole entry): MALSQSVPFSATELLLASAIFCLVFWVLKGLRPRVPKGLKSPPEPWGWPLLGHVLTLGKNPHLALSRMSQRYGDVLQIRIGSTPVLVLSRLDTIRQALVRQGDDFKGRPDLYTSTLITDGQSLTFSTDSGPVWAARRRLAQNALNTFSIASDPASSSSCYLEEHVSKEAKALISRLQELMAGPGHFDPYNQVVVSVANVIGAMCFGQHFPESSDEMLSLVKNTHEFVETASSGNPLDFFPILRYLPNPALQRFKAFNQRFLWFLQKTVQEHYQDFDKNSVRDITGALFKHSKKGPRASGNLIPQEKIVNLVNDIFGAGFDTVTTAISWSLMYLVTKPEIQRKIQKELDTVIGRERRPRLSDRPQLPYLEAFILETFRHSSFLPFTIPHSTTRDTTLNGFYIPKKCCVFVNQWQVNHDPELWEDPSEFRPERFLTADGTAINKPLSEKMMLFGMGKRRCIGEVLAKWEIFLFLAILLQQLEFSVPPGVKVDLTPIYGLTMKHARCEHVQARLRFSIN
Summary of the method: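 IC50 for CYP1A2 inhibition determined in human liver microsomes using specific probe substrate-metabolite pairs.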

[6] = target: Metabotropic glutamate receptor 4 (Homo sapiens, UniProt Q14833); assay: Positive allosteric modulation of human mGlu4 receptor expressed in CHO cells co-expressing Gqi5 assessed as increase in glutamate-induced calcium mobilization preincubated for 142 secs followed by EC20 glutamate addition and measured after 147 secs by Fluo-4-AM dye based fluorescence assay relative to control; type: functional, cell-based
Summary of the method: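 CHO cells expressing human mGlu4 and Gqi5, plated at 30,000 cells/well and grown overnight at 37 °C, 5% CO2. Cells were loaded with 1 μM Fluo-4 AM for 45 min at 37 °C in HBSS/20 mM HEPES/2.5 mM probenecid. Compounds were run as 10-point, 1:3 dilution series. After 142 s, EC20 glutamate was added; 147 s later, EC80 glutamate. Fluorescence was normalized to the maximal glutamate response. EC50 and %Glu Max were fitted by four-parameter logistic, with maximum normalized to PHCCC.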

[7] = system: Rattus norvegicus; assay: Reversal of haloperidol-induced catalepsy in Sprague-Dawley rat assessed as decrease in latency to remove forepaws from bar at 10 mg/kg, po administered 30 mins prior to test; type: functional, organism-based
Summary of the method: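 Male Sprague-Dawley rats were randomized and given haloperidol 0.75 mg/kg i.p., then 60 min in home cage. Vehicle or compound (10 mg/kg) was given orally 30 min before catalepsy testing, N = 11–12 rats/group. Data analyzed by one-way ANOVA with Dunnett's test versus vehicle + haloperidol.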

[8] = target: Metabotropic glutamate receptor 8 (Rattus norvegicus) (UniProt P70579); assay: Allosteric modulation of rat mGlu8 receptor expressed in HEK cells co-expressing GIRK1/2 assessed as change in glutamate-induced thallium flux preincubated for 2.5 mins followed by glutamate addition by FluoZin-2-AM dye based fluorescence assay; type: cell-based
Summary of the method: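 HEK cells expressing GIRK1/2 plus rat mGlu2, mGlu3, mGlu7 or mGlu8, plated at 15,000 cells/well. Thallium flux was read with a double addition: 10 μM compound, then 2.5 min later a full agonist concentration-response. The agonist was glutamate, or L-AP4 for mGlu7. A left shift of more than 2-fold counted as potentiation. A right shift of more than 2-fold, or a ≥75% drop in maximum response, counted as antagonism.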

[9] = system: P-gp; assay: Permeability from basolateral to apical side in MDCK cells harboring P-gp; type: ADME, cell-based, Canis lupus familiaris; conditions: dog, MDCK-MDR1; read-out: permeability
[10] = Volume of distribution at steady state in rat administered as iv cassette dose; type: ADME, organism-based; conditions: in vivo, read-out: Vdss
Summary of the method: (§1)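 IV cassette in male Sprague-Dawley rats (~300 g, n = 1 per experiment), cannulated in carotid artery and jugular vein and acclimated about one week. Plasma clearance, Vss, t1/2 and MRT were derived.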

[11] = target: Metabotropic glutamate receptor 4 (Rattus norvegicus, UniProt P31423); assay: Positive allosteric modulation of rat mGlu4 receptor expressed in HEK cells co-expressing GIRK1/2 assessed as increase in glutamate-induced thallium flux preincubated for 140 secs followed by glutamate addition and measured after 2.5 mins by FluoZin-2-AM dye based fluorescence assay; type: cell-based
Summary of the method: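 HEK cells co-expressing rat mGlu4 and GIRK1/2 were loaded for 1 h at room temperature with FluoZin-2 AM (330 nM final) in HBSS/20 mM HEPES pH 7.4. Compound was incubated 140 s, then thallium buffer with or without agonist was added. Reading continued for 2.5 min at room temperature. Potency was fitted by four-parameter logistic.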

[12] = Drug uptake in cerebrospinal fluid of Sprague-Dawley rat model of haloperidol-induced catalepsy at 10 mg/kg, po; type: ADME, organism-based; conditions: in vivo, read-out: Drug uptake
Summary of the method: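 Male Sprague-Dawley rats given haloperidol 0.75 mg/kg i.p., then returned to cages for 60 min. Compound 10 mg/kg was dosed orally 30 min before catalepsy testing. Plasma, brain and CSF were then assayed, and free levels reported.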

[13] = target: Cytochrome P450 3A4 (Homo sapiens, UniProt P08684); assay: Inhibition of CYP3A4 in human liver microsomes using midazolam as substrate preincubated for 15 mins followed by substrate addition and measured after 8 mins by LC-MS/MS analysis; type: ADME
[14] = Brain to plasma partition coefficient, Kp of the compound in rat administered as iv cassette dose; type: ADME, organism-based; conditions: brain and plasma, read-out: Kp
Summary of the method: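 Cassette dosing in male Sprague-Dawley rats (~300 g, n = 1 per experiment), with carotid artery and jugular vein catheters. Animals acclimated about one week with food and water ad libitum. Plasma (ng/mL) and brain (ng/g) levels were measured and Kp calculated.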

[15] = target: Cytochrome P450 2D6 (Homo sapiens, UniProt P10635); assay: Inhibition of CYP2D6 in human liver microsomes using dextromethorphan as substrate preincubated for 15 mins followed by substrate addition and measured after 8 mins by LC-MS/MS analysis; type: ADME
[16] = Clearance in rat administered as iv cassette dose; type: ADME, organism-based; conditions: in vivo; summary of the method: as §1

Sequence of Cytochrome P450 2C9 (P11712 whole entry): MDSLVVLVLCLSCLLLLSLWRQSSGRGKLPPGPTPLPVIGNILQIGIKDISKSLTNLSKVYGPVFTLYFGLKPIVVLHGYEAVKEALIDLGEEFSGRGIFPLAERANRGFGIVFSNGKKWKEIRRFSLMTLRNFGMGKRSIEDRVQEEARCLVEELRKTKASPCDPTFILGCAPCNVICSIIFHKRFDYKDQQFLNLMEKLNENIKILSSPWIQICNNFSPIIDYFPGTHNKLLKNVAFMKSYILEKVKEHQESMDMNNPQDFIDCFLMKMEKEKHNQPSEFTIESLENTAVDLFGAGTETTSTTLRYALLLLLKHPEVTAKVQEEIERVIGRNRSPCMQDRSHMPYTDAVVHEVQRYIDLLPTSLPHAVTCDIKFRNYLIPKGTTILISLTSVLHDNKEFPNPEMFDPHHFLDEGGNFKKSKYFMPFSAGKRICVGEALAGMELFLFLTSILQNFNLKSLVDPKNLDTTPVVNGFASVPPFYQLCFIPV
Sequence of Cytochrome P450 2D6 (P10635 whole entry): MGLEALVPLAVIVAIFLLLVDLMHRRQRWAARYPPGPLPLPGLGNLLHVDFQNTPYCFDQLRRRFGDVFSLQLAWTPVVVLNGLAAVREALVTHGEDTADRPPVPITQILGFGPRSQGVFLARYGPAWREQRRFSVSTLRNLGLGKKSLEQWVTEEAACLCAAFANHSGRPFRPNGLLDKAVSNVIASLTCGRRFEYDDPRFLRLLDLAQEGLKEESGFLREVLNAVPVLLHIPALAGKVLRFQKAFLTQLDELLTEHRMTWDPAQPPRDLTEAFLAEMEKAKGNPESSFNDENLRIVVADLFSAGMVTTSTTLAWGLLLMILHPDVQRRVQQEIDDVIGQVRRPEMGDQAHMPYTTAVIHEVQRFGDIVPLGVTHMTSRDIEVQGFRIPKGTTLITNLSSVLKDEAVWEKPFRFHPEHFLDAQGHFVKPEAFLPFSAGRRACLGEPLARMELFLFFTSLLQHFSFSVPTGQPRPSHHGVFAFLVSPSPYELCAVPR
Sequence of Cytochrome P450 3A4 (P08684 whole entry): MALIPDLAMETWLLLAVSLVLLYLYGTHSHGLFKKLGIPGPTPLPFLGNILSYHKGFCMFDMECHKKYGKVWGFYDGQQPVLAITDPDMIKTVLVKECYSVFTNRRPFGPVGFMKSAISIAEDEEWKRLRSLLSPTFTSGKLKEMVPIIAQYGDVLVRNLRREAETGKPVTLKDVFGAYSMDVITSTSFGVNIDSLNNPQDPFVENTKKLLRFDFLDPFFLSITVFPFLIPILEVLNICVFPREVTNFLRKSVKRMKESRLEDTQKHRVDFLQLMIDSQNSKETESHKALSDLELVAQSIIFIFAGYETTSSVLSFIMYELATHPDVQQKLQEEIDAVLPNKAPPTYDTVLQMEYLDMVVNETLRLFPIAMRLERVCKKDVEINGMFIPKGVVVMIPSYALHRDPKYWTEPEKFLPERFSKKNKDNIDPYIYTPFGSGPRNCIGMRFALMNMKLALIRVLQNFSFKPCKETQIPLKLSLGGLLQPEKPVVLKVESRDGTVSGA
Sequence of Metabotropic glutamate receptor 8 (Rattus norvegicus) (P70579 whole entry): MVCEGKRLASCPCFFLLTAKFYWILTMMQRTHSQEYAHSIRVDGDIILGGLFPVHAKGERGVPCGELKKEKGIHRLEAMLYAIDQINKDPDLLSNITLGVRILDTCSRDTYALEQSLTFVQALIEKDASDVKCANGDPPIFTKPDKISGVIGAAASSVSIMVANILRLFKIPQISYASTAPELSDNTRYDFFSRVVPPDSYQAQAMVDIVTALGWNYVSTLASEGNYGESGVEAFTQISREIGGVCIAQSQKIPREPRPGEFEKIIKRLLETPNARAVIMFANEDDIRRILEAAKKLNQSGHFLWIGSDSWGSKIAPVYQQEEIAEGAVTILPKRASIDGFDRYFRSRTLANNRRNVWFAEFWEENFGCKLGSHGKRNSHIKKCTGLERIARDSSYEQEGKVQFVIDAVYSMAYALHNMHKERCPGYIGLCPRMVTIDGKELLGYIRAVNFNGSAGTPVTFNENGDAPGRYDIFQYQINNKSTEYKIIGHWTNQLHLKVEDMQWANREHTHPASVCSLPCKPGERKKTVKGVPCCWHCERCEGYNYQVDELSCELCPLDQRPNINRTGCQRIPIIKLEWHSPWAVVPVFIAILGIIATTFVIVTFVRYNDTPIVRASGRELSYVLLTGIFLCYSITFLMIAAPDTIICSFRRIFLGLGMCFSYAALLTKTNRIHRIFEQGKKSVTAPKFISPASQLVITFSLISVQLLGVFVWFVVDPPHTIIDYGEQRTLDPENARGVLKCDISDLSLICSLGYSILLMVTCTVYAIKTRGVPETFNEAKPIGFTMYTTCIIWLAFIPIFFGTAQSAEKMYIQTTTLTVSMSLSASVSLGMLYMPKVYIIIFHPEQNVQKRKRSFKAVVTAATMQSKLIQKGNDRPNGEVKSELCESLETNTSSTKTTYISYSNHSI
Sequence of Metabotropic glutamate receptor 4 (Homo sapiens, UniProt Q14833) (Q14833 whole entry): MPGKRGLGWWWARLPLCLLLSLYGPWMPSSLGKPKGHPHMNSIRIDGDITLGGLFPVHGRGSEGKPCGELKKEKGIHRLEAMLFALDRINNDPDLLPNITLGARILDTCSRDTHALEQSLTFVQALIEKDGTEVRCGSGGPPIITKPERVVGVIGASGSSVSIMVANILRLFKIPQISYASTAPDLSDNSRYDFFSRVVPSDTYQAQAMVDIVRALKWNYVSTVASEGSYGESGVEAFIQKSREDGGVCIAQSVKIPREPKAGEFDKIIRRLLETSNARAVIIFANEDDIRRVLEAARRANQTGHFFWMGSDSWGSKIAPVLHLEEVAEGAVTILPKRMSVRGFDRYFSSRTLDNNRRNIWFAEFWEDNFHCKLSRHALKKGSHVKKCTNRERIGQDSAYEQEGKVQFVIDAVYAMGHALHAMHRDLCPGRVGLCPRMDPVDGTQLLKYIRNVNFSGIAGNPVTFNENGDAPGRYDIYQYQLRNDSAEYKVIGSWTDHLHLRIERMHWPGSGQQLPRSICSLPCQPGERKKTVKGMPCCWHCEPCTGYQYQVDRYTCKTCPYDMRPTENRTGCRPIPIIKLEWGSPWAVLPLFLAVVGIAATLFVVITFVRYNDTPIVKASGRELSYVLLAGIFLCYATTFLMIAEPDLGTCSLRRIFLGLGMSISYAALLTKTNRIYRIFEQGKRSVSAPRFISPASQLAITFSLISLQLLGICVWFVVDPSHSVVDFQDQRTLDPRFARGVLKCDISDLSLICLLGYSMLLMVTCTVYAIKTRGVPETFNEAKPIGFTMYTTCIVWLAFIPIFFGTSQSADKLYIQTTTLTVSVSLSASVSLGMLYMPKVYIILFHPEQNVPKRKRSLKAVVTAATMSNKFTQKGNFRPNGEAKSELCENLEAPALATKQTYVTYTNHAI
Sequence of Metabotropic glutamate receptor 5 (Rattus norvegicus) (P31424 21-1203 limits assumed): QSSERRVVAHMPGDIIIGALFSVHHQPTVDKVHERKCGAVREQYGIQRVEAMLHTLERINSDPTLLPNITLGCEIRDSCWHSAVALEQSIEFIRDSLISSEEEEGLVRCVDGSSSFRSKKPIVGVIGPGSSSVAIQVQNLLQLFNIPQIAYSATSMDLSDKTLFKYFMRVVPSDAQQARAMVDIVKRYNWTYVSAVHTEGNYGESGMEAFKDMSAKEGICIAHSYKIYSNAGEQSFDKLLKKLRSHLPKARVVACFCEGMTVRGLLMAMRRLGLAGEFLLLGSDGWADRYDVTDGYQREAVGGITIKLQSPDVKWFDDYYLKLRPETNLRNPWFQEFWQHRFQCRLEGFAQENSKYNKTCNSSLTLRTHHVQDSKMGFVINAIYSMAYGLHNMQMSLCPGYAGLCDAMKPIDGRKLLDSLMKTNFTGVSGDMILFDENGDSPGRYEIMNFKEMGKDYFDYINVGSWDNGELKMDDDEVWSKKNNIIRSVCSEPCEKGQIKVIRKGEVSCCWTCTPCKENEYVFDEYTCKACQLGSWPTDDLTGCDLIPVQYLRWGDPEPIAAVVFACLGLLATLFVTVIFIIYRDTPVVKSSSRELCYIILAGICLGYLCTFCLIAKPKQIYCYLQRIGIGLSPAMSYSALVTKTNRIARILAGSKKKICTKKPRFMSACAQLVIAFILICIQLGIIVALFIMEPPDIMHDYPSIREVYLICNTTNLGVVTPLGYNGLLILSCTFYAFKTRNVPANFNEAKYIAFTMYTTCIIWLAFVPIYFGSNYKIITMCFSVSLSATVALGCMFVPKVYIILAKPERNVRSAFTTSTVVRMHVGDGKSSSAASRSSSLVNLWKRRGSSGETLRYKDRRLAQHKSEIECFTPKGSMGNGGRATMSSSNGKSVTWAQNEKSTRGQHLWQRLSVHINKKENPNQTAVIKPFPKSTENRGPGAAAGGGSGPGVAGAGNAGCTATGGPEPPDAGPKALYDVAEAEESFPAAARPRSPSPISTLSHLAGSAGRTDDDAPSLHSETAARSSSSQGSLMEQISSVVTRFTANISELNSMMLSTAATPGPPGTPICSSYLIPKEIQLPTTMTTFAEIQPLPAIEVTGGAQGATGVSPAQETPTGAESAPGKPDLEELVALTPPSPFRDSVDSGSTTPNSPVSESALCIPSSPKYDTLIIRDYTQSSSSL

efflux ratio [1]: 1.9
fraction unbound at 4 h [2]: 0.024
IC50 [3]: > 30 µM
Activity [4]: inactive
IC50 [5]: > 30 µM
%max [6]: 50.5%
Activity [8]: inactive
Papp B→A [9]: 5.4 ×10⁻⁶ cm/s
Vd [10]: 1.6 L/kg
EC50 [11]: 0.0827 µM
IC50 [13]: > 30 µM
Kp [14]: 0.4
IC50 [15]: > 30 µM
clearance [16]: 3.1 mL/min/kg
Compound: O=C(NC1CC(F)(F)C1)c1nsc2cc(Nc3n[nH]c4cccnc34)ccc12
Activity [7]: Active
concentration [12]: 46 nM

Reference: ChEMBL document CHEMBL4308847, “Discovery, Structure-Activity Relationship, and Biological Characterization of a Novel Series of 6-((1 H-Pyrazolo[4,3- b]pyridin-3-yl)amino)-benzo[ d]isothiazole-3-carboxamides as Positive Allosteric Modulators of the Metabotropic Glutamate Receptor 4 (mGlu4)” (J Med Chem, 2018)
